From ChEMBL document CHEMBL1144084, “Semisynthesis and cytotoxicity of styryl-lactone derivatives” (J Nat Prod, 1999)
Converted amounts (≈) assume the structure as drawn. The source made the active and inactive calls. No cut-off for these calls is given here.

Key:
L1210 [1] = test: Cell cycle arrest in mouse L1210 cells by accumulation at G2M phase after 21 hrs relative to control; format: functional
In short: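 L-1210 cells incubated 21 h at 37 °C with various drug concentrations, fixed in 70% EtOH (v/v), washed, then stained 30 min at 20 °C in PBS with 100 µg/mL RNAse and 25 µg/mL propidium iodide. Value is percentage of cells accumulated in G2 + M phase after 21 h versus untreated control.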

L1210 [2] = test: Cytotoxicity against mouse L1210 cells after 48 hrs by MTT assay; format: functional, cell-based; conditions: L1210, 48 h
In short: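 Cells grown in RPMI 1640 with 10% fetal calf serum, 2 mM L-glutamine, penicillin/streptomycin and 10 mM Hepes (pH 7.4), exposed 48 h to graded drug concentrations. Read-out by microculture tetrazolium assay. IC50 is the concentration lowering optical density by 50% relative to untreated controls.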

Row | SMILES | Activity (L1210 [1]) | IC50 (L1210 [2]) [µg/mL]
1 | O=C1C=C[C@@H]2O[C@H](c3ccccc3)[C@@H](O)[C@@H]2O1 [ALTHOLACTONE] | 35% | 2.9 (≈ 12.5 µM)
2 | CO[C@H]1[C@@H](O)[C@H](O)[C@@H](c2ccccc2)OC(=O)C[C@H]1OC | inactive | 5.2 (≈ 17.5 µM)
3 | O=C1C=C[C@@H]2O[C@H](c3c([N+](=O)[O-])cccc3[N+](=O)[O-])[C@@H](O)[C@@H]2O1 | inactive | 5 (≈ 15.5 µM)
4 | O=C1C[C@@H](Cl)[C@@H]2O[C@H](c3ccccc3)[C@@H](O)[C@@H]2O1 | 35% | 3.7 (≈ 13.8 µM)
5 | O=C1C=C[C@@H]2O[C@H](c3ccc([N+](=O)[O-])cc3)[C@@H](O)[C@@H]2O1 | 35% | 3.2 (≈ 11.5 µM)
